{"data": "Published values pooled from the literature", "target": "Substance-P receptor (TACR1, Homo sapiens, UniProt P25103)", "note": "Each line is one published result; the experiments were not run side by side."}
{"Compound": "COc1ccc(C(=O)NCc2cc(C(C)C)no2)cc1OC1CCN(C)CC1", "read-out": "ligand displacement", "technique": "radioligand", "concentration": "10 µM", "inhibition [%]": 22}
{"Compound": "COc1ccc(S(=O)(=O)N2CCCCC2)cc1C", "read-out": "ligand displacement", "technique": "radioligand", "concentration": "10 µM", "inhibition [%]": "< 30"}
{"Compound": "CC(C)Cn1cnc2c(N)nc3ccccc3c21", "read-out": "ligand displacement", "technique": "radioligand", "concentration": "10 µM", "inhibition [%]": -8}
{"Compound": "O=C(Nc1cccnn1)N1CCN([C@@H]2CCOc3cc(C(F)(F)F)ccc32)CC1", "read-out": "ligand displacement", "concentration": "20 µM", "inhibition [%]": 38}
{"Compound": "C[C@H](C(=O)N[C@H]1COc2ccccc2[C@@H]1S(C)(=O)=O)c1ccc(F)cc1", "read-out": "cell-free assay", "concentration": "10 µM", "inhibition [%]": 11}
{"Compound": "CC(C)N1CCC[C@H]1CNC(=O)c1cn(C2CCCC2)c(=O)c2c1c1ccccc1n2C", "read-out": "ligand displacement", "technique": "radioligand", "concentration": "10 µM", "inhibition [%]": 23}
{"Compound": "CN(CCN1CCC(OC(=O)Nc2ccccc2-c2ccccc2)CC1)C(=O)c1ccc(CN2CCC(C(N)=O)CC2)cc1", "read-out": "ligand displacement", "technique": "radioligand", "concentration": "1 µM", "inhibition [%]": -6}
{"Compound": "c1ccc(C(NCCNC(c2ccccc2)c2ccccc2)c2ccccc2)cc1", "read-out": "cell-free assay", "concentration": "10 µM", "inhibition [%]": 49}
{"Compound": "CCCCCCCCCCCC(=O)OC[C@@H](COP(=O)(O)OCCNC(=O)c1ccc(Cn2c(=O)[nH]c3c(N)nc(OCCOC)nc32)cc1)OC(=O)CCCCCCCCCCC", "read-out": "ligand displacement", "technique": "radioligand", "concentration": "10 µM", "inhibition [%]": 23}
